The test system of assay [1] is Escherichia coli. Put plainly: Michaelis constant (Km) in the peptidyltransferase reaction; Inactive. The assay is classed as functional. In short, it runs like this: (§1)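 E. coli ribosomes (washed, 2.78 A260 units) loaded with Ac[14C]Phe-tRNA (21 pmol) in 100 mM Tris-Cl pH 7.5, 100 mM NH4Cl, 15 mM Mg(OAc)2, 0.65 mM DTT, 1.2 mM GTP, FWR, poly(U), 28 °C for 8 min. Analogue then added as acceptor. Radiolabelled product counted and blank-corrected. Duplicates at five substrate concentrations. Km/Vmax from double-reciprocal plots by Wilkinson analysis.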

Assay [2] relates to Escherichia coli. Put plainly: Vmax in the peptidyltransferase reaction. Type of assay: functional. In short, it runs like this: as §1
Assay [3] relates to Escherichia coli. Put plainly: Michaelis constant (Km) in the peptidyltransferase reaction. The assay is classed as functional. In short, it runs like this: as §1
Assay [4] deals with Escherichia coli. Nature of the assay: Compound was evaluated for the substrate activity in the peptidyltransferase reaction of Escherichia coli ribosomes.

The source made the active and inactive calls. The calls are words filed in the database; no cut-off is given here.

Our source for the Km, Vmax and Substrate efficiency values is ChEMBL document CHEMBL1121798, “Puromycin analogues. Effect of aryl-substituted puromycin analogues on the ribosomal peptidyltransferase reaction” (J Med Chem, 1981).

For the compound `CN(C)c1ncnc2c1ncn2C1OC(CO)C(NC(=O)C(N)Cc2ccc(NC(=O)CBr)cc2)C1O` (stereo unspecified), the Km entry with Escherichia coli [1] is “inactive”.
As for `CN(C)c1ncnc2c1ncn2C1OC(CO)C(NC(=O)C(N)Cc2ccc(N)cc2)C1O` (stereo unspecified), the Vmax in the assay on Escherichia coli [2] stood at 0.79 pmol/min. Also, the Michaelis constant (Km) in the assay on Escherichia coli [3] was determined as 120 µM. The Substrate efficiency in the assay on Escherichia coli [4] came out at 89%.
Take `CCCC(=O)Nc1ccc(CC(N)C(=O)NC2C(CO)OC(n3cnc4c(N(C)C)ncnc43)C2O)cc1` (stereo unspecified): the Vmax in the assay with Escherichia coli [2] amounted to 0.53 pmol/min. Besides, the Michaelis constant (Km) with Escherichia coli [3] stood at 367 µM. Besides, in the assay with Escherichia coli [4], the Substrate efficiency was found to be 19.5%.
Taken in the same sequence, the figures for `CN(C)c1ncnc2c1ncn2C1OC(CO)C(NC(=O)C(N)Cc2ccc([N+](=O)[O-])cc2)C1O` (stereo unspecified) were 0.39 pmol/min, 255 µM and 20.7%.
For `CC(=O)Nc1ccc(CC(N)C(=O)NC2C(CO)OC(n3cnc4c(N(C)C)ncnc43)C2O)cc1` (stereo unspecified), in that order: 0.45 pmol/min, 256 µM and 23.7%.
Taken in the same sequence, the figures for `COc1ccc(C[C@H](N)C(=O)N[C@H]2[C@@H](O)[C@H](n3cnc4c(N(C)C)ncnc43)O[C@@H]2CO)cc1` were 0.99 pmol/min, 134 µM and 100%.

For orientation: Km means the substrate concentration at which the rate is half of its maximum. For orientation: Vmax means the rate approached at saturating substrate.
